Results: ChEMBL document CHEMBL4385612, “Novel 15-Lipoxygenase-1 Inhibitor Protects Macrophages from Lipopolysaccharide-Induced Cytotoxicity” (J Med Chem, 2019)
pIC50: −log10 of the molar value. One block for each compound: values may come before it. Active and inactive are the calls of the source. No cut-off for these calls is given here.

Experiments:
[1] = target: T1, Polyunsaturated fatty acid lipoxygenase ALOX15 (Homo sapiens, UniProt P16050); test: Inhibition of human recombinant N-terminal His6-tagged 15-LOX1 expressed in Escherichia coli BL21(DE3) using linoleic acid as substrate preincubated for 10 mins followed by substrate addition by UV absorption analysis
T1 sequence (P16050 whole entry): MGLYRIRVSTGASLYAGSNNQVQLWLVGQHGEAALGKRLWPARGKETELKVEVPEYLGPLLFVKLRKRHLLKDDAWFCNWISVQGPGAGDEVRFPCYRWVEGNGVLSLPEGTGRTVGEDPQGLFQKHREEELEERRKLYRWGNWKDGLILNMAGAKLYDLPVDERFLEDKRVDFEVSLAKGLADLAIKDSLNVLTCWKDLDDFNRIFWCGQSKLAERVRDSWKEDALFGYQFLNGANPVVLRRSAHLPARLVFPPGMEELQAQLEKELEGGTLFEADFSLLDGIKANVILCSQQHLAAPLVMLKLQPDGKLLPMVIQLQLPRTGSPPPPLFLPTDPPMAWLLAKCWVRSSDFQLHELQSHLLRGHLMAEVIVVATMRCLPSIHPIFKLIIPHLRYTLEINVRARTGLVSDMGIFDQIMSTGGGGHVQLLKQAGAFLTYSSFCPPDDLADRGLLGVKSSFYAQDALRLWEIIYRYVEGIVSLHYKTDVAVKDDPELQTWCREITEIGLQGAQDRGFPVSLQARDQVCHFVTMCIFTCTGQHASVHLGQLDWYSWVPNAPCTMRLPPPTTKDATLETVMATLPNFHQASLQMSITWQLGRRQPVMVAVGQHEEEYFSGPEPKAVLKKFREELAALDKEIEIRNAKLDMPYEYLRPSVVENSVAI

RAW264.7 [2] = test: Inhibition of LPS/IFNgamma-stimulated lipid peroxidation in mouse RAW264.7 cells at 5 uM after 24 hrs by BODIPY 581/591 C11-staining based FACS assay; type: functional, cell-based
How it was run: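 RAW 264.7 cells, 10 × 10^6 per well, incubated overnight. Then LPS/IFNγ (10 ng/mL each) for 24 h with or without inhibitor at 5 μM. Unstimulated cells served as control. Stained with BODIPY 581/591 C11 for 30 min at 37 °C. Red-to-green fluorescence shift measured by flow cytometry, 488 nm excitation. n = 3, mean ± SEM.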

RAW264.7 [3] = test: Protection against LPS-induced cell death in mouse RAW264.7 cells assessed as increase in cell viability at 5 uM measured after 48 hrs by MTS assay relative to control; type: functional
How it was run: (§1)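 RAW 264.7 cells seeded at 5000 per well. Given 100 μg/mL LPS together with compound (0.2, 1, 5 μM) for 48 h. Viability measured by MTS: reagent for 2 h at 37 °C, absorbance at 490 nm. Compared with LPS-only control. n = 3–13, mean ± SEM.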

[4] = Stability in pH 7.4 2-betamercaptoethanol at 25 to 50 uM by UV-spectra analysis; type: physicochemical; details: buffer, pH 7.4, 50 µM
How it was run: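 UV spectrum of compound recorded during incubation with 2-mercaptoethanol at pH 7.4, to follow thiol conjugate addition to the α,β-unsaturated amide.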

RAW264.7 [5] = test: Protection against LPS-induced cell death in mouse RAW264.7 cells assessed as increase in cell viability measured after 48 hrs by MTS assay; type: functional, cell-based; how it was run: as §1
[6] = target: T2, Polyunsaturated fatty acid lipoxygenase ALOX15 (Mus musculus) (UniProt P39654); test: Inhibition of N144 probe binding to 15-LOX in mouse RAW264.7 cells measured after 2 mins by HRP-coupled Western blot analysis; type: cell-based
T2 sequence (whole entry): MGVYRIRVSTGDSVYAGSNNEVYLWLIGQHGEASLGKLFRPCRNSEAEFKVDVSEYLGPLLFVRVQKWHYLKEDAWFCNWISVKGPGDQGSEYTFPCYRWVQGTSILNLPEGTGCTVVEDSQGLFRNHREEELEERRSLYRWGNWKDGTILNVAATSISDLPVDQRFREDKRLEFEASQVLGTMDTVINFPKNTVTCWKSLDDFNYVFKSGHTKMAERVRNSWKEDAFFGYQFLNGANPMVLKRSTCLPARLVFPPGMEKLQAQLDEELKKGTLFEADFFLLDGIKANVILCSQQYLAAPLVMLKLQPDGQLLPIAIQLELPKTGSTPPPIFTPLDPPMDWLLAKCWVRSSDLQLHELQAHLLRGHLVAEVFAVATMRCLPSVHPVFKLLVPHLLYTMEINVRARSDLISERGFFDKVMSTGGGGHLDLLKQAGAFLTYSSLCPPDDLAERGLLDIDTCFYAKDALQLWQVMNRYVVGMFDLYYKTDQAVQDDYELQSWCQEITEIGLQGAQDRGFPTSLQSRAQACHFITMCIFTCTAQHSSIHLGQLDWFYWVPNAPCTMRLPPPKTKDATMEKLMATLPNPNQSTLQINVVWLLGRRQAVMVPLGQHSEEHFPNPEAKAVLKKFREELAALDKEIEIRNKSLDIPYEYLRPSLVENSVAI
How it was run: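 Lysates of inhibitor-treated and untreated RAW 264.7 cells exposed to covalent alkene probe N144 for 2 min. Probe then biotinylated by oxidative Heck reaction with a biotinylated phenylboronic acid and detected on blots with streptavidin–HRP. Blots also probed for 15-LOX-1 and β-actin. Band intensities normalised to β-actin. n = 3 independent experiments, mean ± SEM.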

[7] = target: T2, Polyunsaturated fatty acid lipoxygenase ALOX15 (Mus musculus); test: Inhibition of 15LOX1 in mouse RAW blue cells assessed as suppression of LPS/IFNgamma-stimulated NFkappaB activation by measuring reduction in SEAP release at 0.2 to 5 uM preincubated for 20 hrs followed by LPS/IFNgamma-stimulation and measured after 4 hrs by quanti blue reagent-based reporter gene assay; type: cell-based
How it was run: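 RAW-Blue cells (RAW 264.7 carrying an NF-κB–SEAP reporter, kept with 200 μg/mL Zeocin) seeded at 10 × 10^4 per well the day before. Pretreated with compound (0.2, 1, 5 μM) for 20 h, then LPS and IFNγ (10 ng/mL each) added for 4 h. Secreted SEAP read with QuantiBlue after 2 h at 37 °C, absorbance 635–655 nm. n = 8–16, mean ± SEM.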

[8] = target: T2, Polyunsaturated fatty acid lipoxygenase ALOX15 (Mus musculus); test: Inhibition of 15-LOX1 in LPS/IFNgamma-stimulated mouse RAW264.7 cells assessed as reduction in nitric oxide production preincubated for 20 hrs followed by LPS/IFNgamma stimulation and measured after 4 hrs by colorimetric method; type: cell-based
How it was run: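 RAW 264.7 cells stimulated with LPS and IFNγ (10 ng/mL each). Figure legend: compound added at 0.2, 1 and 5 μM for 20 h, then LPS/IFNγ for a further 4 h. Methods describe 2 × 10^6 cells per well and a 24 h incubation at 5 μM. Total nitrate/nitrite measured with a colorimetric kit. Stimulated control set to 100%. n = 3, mean ± SEM.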

[9] = target: T2, Polyunsaturated fatty acid lipoxygenase ALOX15 (Mus musculus); test: Inhibition of 15LOX1 in LPS/IFNgamma-stimulated mouse RAW264.7 cells assessed as down regulation of iNOS gene expression at 5 uM preincubated for 20 hrs followed by LPS/IFNgamma stimulation and measured after 4 hrs by RT-PCR analysis relative to control; type: cell-based
How it was run: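 RAW 264.7 cells pretreated with compound (0.2, 1, 5 μM) for 20 h, then stimulated with LPS/IFNγ (10 ng/mL each) for 4 h in its presence. Total RNA isolated and integrity checked by 28S/18S ratio. RNA reverse-transcribed, and 10 ng cDNA used per real-time PCR. iNOS expression calculated by 2^–ΔΔCt and normalised to the stimulated positive control. n = 3–4, mean ± SEM.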

pIC50 [1]: < 4.70
SMILES: CCCNC(=O)c1[nH]c2cc(Cl)ccc2c1/C=C/C(=O)NCc1ccccc1OC

SMILES: c1ccc2c(c1)SCc1c-2[nH]c2ccccc12
inhibition (RAW264.7 [2]): Active

pIC50 [1]: < 4.70
SMILES: CCCNC(=O)c1c(C(=O)OCC)[nH]c2cc(Cl)ccc12

pIC50 [1]: < 4.70
SMILES: O=C(NC1CC1)c1cc2ccc(Cl)cc2[nH]1

pIC50 [1]: < 4.70
SMILES: CCCNC(=O)c1[nH]c2cc(Cl)ccc2c1C(=O)C[C@@H](C)CCCC(C)C

SMILES: CCOC(=O)c1[nH]c2cc(Cl)ccc2c1C(=O)C[C@@H](C)CCCC(C)C
Activity (RAW264.7 [3]): Active

pIC50 [1]: < 4.70
SMILES: CCCNC(=O)c1[nH]c2cc(Cl)ccc2c1CN(C)C

pIC50 [1]: < 4.70
SMILES: CCOC(=O)c1[nH]c2cc(Cl)ccc2c1/C=C/C(=O)NCCc1ccccc1

SMILES: CC(c1cc2ccccc2s1)N(O)C(N)=O (centres undefined)
Activity (RAW264.7 [3]): Active
inhibition (RAW264.7 [2]): Active

SMILES: CCOC(=O)c1[nH]c2cc(Cl)ccc2c1/C=C/C(=O)NCc1ccccc1OC
Stability [4]: Stable
Activity (RAW264.7 [5]): Dose-dependent effect
Activity (RAW264.7 [3]): 20%
inhibition [6]: Active
inhibition [7]: Active
inhibition (RAW264.7 [2]): Active
inhibition [8]: Dose-dependent effect
inhibition [9]: 50%

pIC50 [1]: < 4.70
SMILES: CCCNC(=O)c1[nH]c2cc(Cl)ccc2c1C(=O)C[C@H](C)CCCC(C)C
